The source of these data is ChEMBL document CHEMBL1122873, “Acetoxy-substituted 1,1,2-triphenylbut-1-enes with antiestrogenic and mammary tumor inhibiting properties” (1985).

Structures are written as SMILES.

Experiment [1] concerns the target T1, Estrogen receptor (Mus musculus) (UniProt O08537+P19785). Description: Estrogenic activity in immature mouse using Uterine weight test at 250 ug dose. The format is functional. Summed up: (§1)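 Immature female NMRI mice (10–12 g, 20 days old at start, 10 per group) got the compound sc daily for 3 consecutive days in 0.1 mL olive oil. Uteri were removed 24 h after the last injection, fixed in Bouin's solution, dried and weighed. Uterine growth stimulation is the estrogenic read-out.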

Experiment [2] addresses T1, Estrogen receptor (Mus musculus). Description: Antiestrogenic activity in immature mouse Uterine weight test at 5 ug dose. The format is functional. Summed up: (§2)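 Antiestrogenic read-out is inhibition of estrone-stimulated uterine growth, given as % inhibition. Immature female NMRI mice (10–12 g, 20 days old, 10 per group) received the compound sc daily for 3 days in 0.1 mL olive oil. Uteri were taken 24 h after the last dose, Bouin-fixed, dried and weighed.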

The target is the same in experiment [3]. As to the kind of experiment: Estrogenic activity in immature mouse using Uterine weight test at 1 ug dose. The format is functional. Summed up: as §1
For experiment [4] the target is unchanged. As to the kind of experiment: In vivo uterotrophic effect in hormone-dependent MXT mammary tumor bearing BDF1 mice at 12 mg/kg dose. The format is functional, organism-based. Set-up: dose 12 mg/kg. Summed up: (§3)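 Uterotrophic effect was measured in the same MXT tumor-bearing BDF1 mice (groups of 10). They were dosed sc three times weekly in olive oil (0.1 mL/mouse) for 6 weeks from day 1 after transplantation. Read-out is T/C % of uterotrophic effect versus solvent control after 6 weeks (mean of 10); significance α ≤ 0.05.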

For experiment [5], the system named is Mus musculus. Description: In vivo inhibition of hormone-dependent MXT mammary tumor in BDF1 mouse at 12 mg/kg dose. The format is functional. Summed up: (§4)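 Transplantable hormone-dependent MXT tumor pieces (1 per animal) were implanted in BDF1 mice, then randomized into groups of 10. Dosing was sc three times weekly (Mon/Wed/Fri) in olive oil (0.1 mL/mouse) from day 1 after transplantation for 6 weeks, at equimolar doses. Read-out is tumor weight T/C % versus solvent control (mean of 10); significance α ≤ 0.05.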

In experiment [6] the target is T1, Estrogen receptor (Mus musculus). Description: Antiestrogenic activity in immature mouse Uterine weight test at 25 ug dose. The format is functional. The essentials:
as §2

Experiment [7] has the same target. As to the kind of experiment: Estrogenic activity in immature mouse using Uterine weight test at 50 ug dose. Format: functional. Summed up:
as §1

Experiment [8] concerns the target T2, Estrogen receptor (Bos taurus) (UniProt Q9XSB5+P49884). Description: Relative displacement of [3H]estradiol from calf uterine estrogen receptor. The format is protein assay. Summed up:
(§5)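 Calf uterine cytosol was incubated with 1×10⁻⁹ M [³H]estradiol and five or six competitor concentrations for 16 h at 4 °C. Dextran-coated charcoal removed unbound ligand (90 min, 4 °C), and supernatant radioactivity was counted. The 50% displacement concentration was read from a semilog plot. RBA = [E2]/[I] × 100.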

Experiment [9] addresses T1, Estrogen receptor (Mus musculus). As to the kind of experiment: Estrogenic activity in immature mouse using Uterine weight test at 5 ug dose. Format: functional. The essentials:
as §1

Experiment [10] has the same target. As to the kind of experiment: Antiestrogenic activity in immature mouse Uterine weight test at 100 ug dose. Format: functional. Summed up: as §2
The subject of experiment [11] is Mus musculus. As to the kind of experiment: In vivo inhibition of hormone-dependent MXT mammary tumor in BDF1 mouse at 8.0 mg/kg dose. The format is functional. The essentials: as §4
The target in experiment [12] is T1, Estrogen receptor (Mus musculus). Description: In vivo uterotrophic effect in hormone-dependent MXT mammary tumor bearing BDF1 mice at 8.0 mg/kg dose. The format is functional, organism-based. Set-up: dose 8 mg/kg. The essentials: as §3
Experiment [13] deals with Mus musculus. Description: In vivo inhibition of hormone-dependent MXT mammary tumor in BDF1 mouse at 11.3 mg/kg dose. Format: functional. Summed up:
as §4

In experiment [14] the target is T1, Estrogen receptor (Mus musculus). As to the kind of experiment: Antiestrogenic activity in immature mouse Uterine weight test at 25 ug dose.
Experiment [15] concerns the target T2, Estrogen receptor (Bos taurus). Description: Tested in vitro for its binding affinity against Estrogen receptor. Format: protein assay. The essentials: as §5
Experiment [16] concerns the target T1, Estrogen receptor (Mus musculus). Description: Estrogenic activity in immature mouse using Uterine weight test at 25 ug dose. Format: functional. The essentials:
as §1

The target is the same in experiment [17]. As to the kind of experiment: Estrogenic activity in immature mouse using Uterine weight test at 10 ug dose. The format is functional. The essentials: as §1
For experiment [18] the target is unchanged. Description: Antiestrogenic activity in immature mouse Uterine weight test at 1 ug dose. Format: functional. Summed up: as §2
The test system of experiment [19] is Mus musculus. As to the kind of experiment: In vivo inhibition of hormone-dependent MXT mammary tumor in BDF1 mouse at 5.4 mg/kg dose. The format is functional. Summed up: as §4
The target of experiment [20] is T1, Estrogen receptor (Mus musculus). As to the kind of experiment: Estrogenic activity in immature mouse using Uterine weight test at 0.5 ug dose. Format: functional. The essentials:
as §1

T1 sequence (O08537 whole entry, looked up): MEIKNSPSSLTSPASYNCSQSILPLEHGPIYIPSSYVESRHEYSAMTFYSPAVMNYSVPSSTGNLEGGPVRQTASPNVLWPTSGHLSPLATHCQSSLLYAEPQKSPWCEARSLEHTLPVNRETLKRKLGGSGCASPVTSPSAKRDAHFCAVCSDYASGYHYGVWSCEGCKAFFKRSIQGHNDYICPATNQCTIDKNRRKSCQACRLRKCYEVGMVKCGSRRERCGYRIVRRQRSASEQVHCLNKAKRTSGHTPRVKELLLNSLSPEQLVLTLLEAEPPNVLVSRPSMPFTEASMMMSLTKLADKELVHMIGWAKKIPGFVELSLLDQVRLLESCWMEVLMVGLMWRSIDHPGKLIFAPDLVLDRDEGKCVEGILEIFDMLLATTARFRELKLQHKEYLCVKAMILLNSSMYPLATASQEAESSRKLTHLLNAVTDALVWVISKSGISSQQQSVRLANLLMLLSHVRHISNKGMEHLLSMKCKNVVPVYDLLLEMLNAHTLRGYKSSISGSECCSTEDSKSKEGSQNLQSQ
T1 sequence (P19785 whole entry, looked up): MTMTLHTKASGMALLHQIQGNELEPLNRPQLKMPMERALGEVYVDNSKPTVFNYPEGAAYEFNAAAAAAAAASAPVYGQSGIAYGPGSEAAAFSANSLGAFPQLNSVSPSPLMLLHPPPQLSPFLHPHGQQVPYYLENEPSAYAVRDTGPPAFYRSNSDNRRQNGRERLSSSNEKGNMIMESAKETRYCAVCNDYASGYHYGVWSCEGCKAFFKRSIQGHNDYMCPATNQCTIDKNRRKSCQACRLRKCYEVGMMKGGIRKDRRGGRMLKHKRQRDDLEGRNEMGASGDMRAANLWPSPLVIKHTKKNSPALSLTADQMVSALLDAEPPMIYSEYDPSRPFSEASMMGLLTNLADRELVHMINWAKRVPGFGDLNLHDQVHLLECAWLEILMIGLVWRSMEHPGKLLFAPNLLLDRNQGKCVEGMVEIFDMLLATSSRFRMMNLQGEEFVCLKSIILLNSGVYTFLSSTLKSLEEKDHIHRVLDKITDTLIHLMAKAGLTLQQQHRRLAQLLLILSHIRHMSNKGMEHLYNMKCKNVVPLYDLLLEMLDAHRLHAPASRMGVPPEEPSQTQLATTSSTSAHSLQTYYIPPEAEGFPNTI

Regarding `CC/C(=C(/c1ccc(OC(C)=O)cc1)c1cccc(OC(C)=O)c1)c1ccccc1`, the Estrogenic effect in [1] turned out to be 66; in [3], 8; in experiment [7], 66; in [9], 15. Moreover, the values for the inhibition in experiment [2], in experiment [6] and in experiment [10] were 28%, 33% and 9%, respectively. Besides, the T/C amounted to 110% in experiment [4] and 8% in [5]. In experiment [8], the RBA came out at 3.5%.

Regarding `CC/C(=C(\c1ccc(OC(C)=O)cc1)c1cccc(OC(C)=O)c1)c1ccccc1`, the Estrogenic effect in experiment [1] stood at 85; in [3] it was 23; in experiment [7] it was 73; in [9] it was 35. For the same compound, the inhibition in [2] turned out to be 41%; in experiment [6] it was 32%; in experiment [10] it was 3%. The T/C amounted to 25% in [11] and 116% in experiment [12]. For the same compound, the RBA in experiment [8] was 8.7%.

In experiment [13], `CC/C(=C(\c1ccccc1)c1ccc(OCCN(C)C)cc1)c1ccccc1.O=C(O)CC(O)(CC(=O)O)C(=O)O` [TAMOXIFEN CITRATE] returned a T/C of 4%.

Turning to `CC/C(=C(\c1ccccc1)c1ccc(OC(C)=O)cc1)c1cccc(OC(C)=O)c1`, the inhibition in experiment [2], in [14] and in [6] was 0% each time. The values for the T/C in experiment [11] and in experiment [12] were 7% and 193%, respectively. For the same compound, the Estrogenic effect in experiment [9] is 94. This compound also gave a relative binding affinity (RBA) in [15] of 6.1.

Take `CCC(=C(c1ccc(OC(C)=O)cc1)c1ccc(OC(C)=O)cc1)c1ccccc1`: the inhibition in experiment [2] and in experiment [18] was 0% throughout. In addition, the Estrogenic effect is 37 in experiment [3], 98 in [16], 72 in [9] and 85 in experiment [17]. The results for the T/C in [11] and in [12] were 7% and 110%, respectively.

In [19], `CC/C(=C(/CC)c1ccc(O)cc1)c1ccc(O)cc1` [DIETHYLSTILBESTROL] gave a T/C of 3%.

As to `CC/C(=C(/c1ccccc1)c1ccc(OC(C)=O)cc1)c1cccc(OC(C)=O)c1`, the Estrogenic effect in experiment [3] is 114; in experiment [20] it was 124; in experiment [9], 81. In addition, the T/C turned out to be 1% in experiment [11] and 205% in experiment [12]. Besides, the RBA in experiment [8] came to 11.1%.

`CC/C(=C(/c1ccccc1)c1cccc(OC(C)=O)c1)c1ccc(OC(C)=O)cc1`: the inhibition was determined as 0% in experiment [2], 0% in experiment [6] and 12% in experiment [18]. Also, the results for the Estrogenic effect in experiment [3], in experiment [7] and in experiment [9] were 18, 92 and 80, respectively. The figures for the T/C in [11] and in experiment [12] were 2% and 175%, respectively. In addition, the RBA in experiment [8] is 4.2%.

`CC/C(=C(\c1ccccc1)c1cccc(OC(C)=O)c1)c1ccc(OC(C)=O)cc1`: the inhibition in experiment [2] worked out at 45%; in experiment [6] it was 16%; in experiment [10] it was 9%. In addition, the results for the Estrogenic effect in experiment [3], in [7] and in [9] were 0, 61 and 18, respectively. Besides, the T/C amounted to 62% in [11] and 96% in experiment [12]. The compound further yielded an RBA in experiment [8] of 1.8%.
